# Source: ChEMBL document CHEMBL1130145, “Synthesis, anti-human immunodeficiency virus and anti-hepatitis B virus activities of novel oxaselenolane nucleosides” (J Med Chem, 1997)
# Key:
# CCRF-CEM = assay: The cytotoxicity against CEM cells; assay type: functional, cell-based; settings: Homo sapiens
# In short: (§1)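 Cytotoxicity tested at concentrations up to 100 μM in PBM, CEM and Vero cells.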
# [1] = In vitro anti-HIV activity in peripheral blood mononuclear cells.; assay type: functional
# In short: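 Antiviral assay in primary lymphocytes (peripheral blood mononuclear cells) infected with HIV-1; activity reported as EC50.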
# [2] = Toxic activity against VERO cells.; assay type: toxicity, cell-based; settings: Chlorocebus sabaeus; in short: as §1
# [3] = Toxic activity against peripheral blood mononuclear cells.; assay type: toxicity; in short: as §1
# HepG2 = assay: In vitro effective concentration against hepatitis B virus was determined in 2.2.15 cells; assay type: functional, cell-based; settings: Homo sapiens
SMILES,IC50 (CCRF-CEM) [µM],EC50 [1] [µM],IC50 [2] [µM],IC50 [3] [µM],EC50 (HepG2) [µM]
Nc1ccn([C@@H]2C[Se][C@@H](CO)O2)c(=O)n1,> 100,2.4,> 100,> 100,
Nc1nc(=O)n([C@@H]2C[Se][C@@H](CO)O2)cc1F,> 100,> 10,> 100,> 100,
Nc1nc(=O)n([C@H]2C[Se][C@@H](CO)O2)cc1F,> 100,0.51,> 100,> 100,1.2
Nc1ccn([C@H]2C[Se][C@@H](CO)O2)c(=O)n1,> 100,0.88,> 100,> 100,1.2
"Nc1ccn([C@@H]2CSC(CO)O2)c(=O)n1 (single isomer, unassigned) [LAMIVUDINE]",> 100,0.07,> 100,> 100,0.008
